Data on one molecule can be found in ChEMBL document CHEMBL4613227, “Synthesis and evaluation of the HIF-1α inhibitory activity of 3(5)-substituted-4-(quinolin-4-yl)- and 4-(2-phenylpyridin-4-yl)pyrazoles as inhibitors of ALK5” (Bioorg Med Chem Lett, 2020).

For assay [1], the system named is HCT-116. The assay is described as follows: Inhibition of hypoxia-induced HIF1alpha protein expression in human HCT116 cells incubated for 12 hrs under hypoxic condition by Western blot analysis. It counts as functional, cell-based. In short, it runs like this:
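HCT116 held under normoxia or hypoxia 12 h with graded concentrations; nuclear extracts probed for HIF-1α by Western blot, Topo-I as loading control.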

Assay [2] relates to HCT-116. The assay is described as follows: Induction of apoptosis in human HCT116 cells assessed as PARP cleavage at 50 uM preincubated for 12 hrs followed by TNF-stimulation and measured after 24 hrs by Western blot analysis. Format: functional, cell-based. An outline of the steps: (§1)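 HCT116 pretreated 12 h with 50 μM, then TNF (10 ng/mL) 24 h; whole cell extracts blotted for cleaved caspase-8, cleaved caspase-3, cleaved PARP, tubulin.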

Assay [3] deals with HCT-116. The assay is described as follows: Induction of apoptosis in human HCT116 cells assessed as viable cells at 50 uM preincubated for 12 hrs followed by TNF stimulation and measured after 24 hrs by Annexin-V/PI-staining based flow cytometric analysis (reference value: 92.4%). It counts as functional. To be noted: read-out: Activity.
Assay [4] deals with T1, TGF-beta receptor type-1 (Homo sapiens) (UniProt P36897).
T1 sequence (whole entry): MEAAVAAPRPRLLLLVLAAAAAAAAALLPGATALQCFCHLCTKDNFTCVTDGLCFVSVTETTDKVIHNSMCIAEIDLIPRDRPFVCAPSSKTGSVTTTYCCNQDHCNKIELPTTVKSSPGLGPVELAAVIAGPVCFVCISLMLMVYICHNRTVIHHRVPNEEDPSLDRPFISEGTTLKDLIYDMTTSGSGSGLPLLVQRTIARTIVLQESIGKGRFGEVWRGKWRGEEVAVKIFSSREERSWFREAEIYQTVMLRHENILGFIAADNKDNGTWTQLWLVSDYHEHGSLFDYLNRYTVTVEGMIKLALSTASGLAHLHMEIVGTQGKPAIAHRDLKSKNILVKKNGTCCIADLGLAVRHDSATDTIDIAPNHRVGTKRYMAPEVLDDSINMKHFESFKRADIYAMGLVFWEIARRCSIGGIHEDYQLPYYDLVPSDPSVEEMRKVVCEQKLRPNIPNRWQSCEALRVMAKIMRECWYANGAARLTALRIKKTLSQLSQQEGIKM
The assay is described as follows: Inhibition of recombinant GST-tagged human ALK5 expressed in baculovirus infected Sf9 insect cells assessed as residual activity at 10 uM. In short, it runs like this: (§2)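 Single-point kinase screen at 10 μM, in duplicate; ALK5 as human GST-fusion from baculovirus/Sf9, p38α as untagged human protein from E. coli; residual activity relative to DMSO vehicle, mean ± SD of two independent experiments.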

Assay [5] deals with HCT-116. In words: Induction of apoptosis in human HCT116 cells assessed as late apoptotic cells at 50 uM after 12 hrs by Annexin-V/PI-staining based flow cytometric analysis (reference value: 0.2%). It counts as functional.
In assay [6] the test system is HCT-116. The assay is described as follows: Induction of apoptosis in human HCT116 cells assessed as effect on cleaved caspase 8 expression at 50 uM preincubated for 12 hrs followed by TNF-stimulation and measured after 24 hrs by Western blot analysis. It counts as functional, cell-based. An outline of the steps: as §1
Assay [7] has as its system HCT-116. In words: Induction of apoptosis in human HCT116 cells assessed as necrotic cells at 50 uM preincubated for 12 hrs followed by TNF stimulation and measured after 24 hrs by Annexin-V/PI-staining based flow cytometric analysis (reference value: 3.6%). Format: functional.
The test system of another assay is HUVEC. The assay is described as follows: Inhibition of TNF-induced cell migration in HUVEC at 50 uM after 24 hrs by scratch wound healing assay. To be noted: Homo sapiens. It counts as functional, cell-based. In short, it runs like this: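 HUVEC scratch assay: cells pretreated with graded concentrations, with or without TNF (10 ng/mL); uncovered area photographed at 24 h.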

For assay [8], the target named is T2, Mitogen-activated protein kinase 14 (Homo sapiens, UniProt Q16539). The assay is described as follows: Inhibition of recombinant human p38alpha expressed in Escherichia coli. In short, it runs like this: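 IC50 determination against ALK5 (human GST-fusion, Sf9 baculovirus) and p38α (untagged human, E. coli); values averaged from three independent experiments run in triplicate.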
T2 sequence (Q16539 whole entry, the tested form may be a part): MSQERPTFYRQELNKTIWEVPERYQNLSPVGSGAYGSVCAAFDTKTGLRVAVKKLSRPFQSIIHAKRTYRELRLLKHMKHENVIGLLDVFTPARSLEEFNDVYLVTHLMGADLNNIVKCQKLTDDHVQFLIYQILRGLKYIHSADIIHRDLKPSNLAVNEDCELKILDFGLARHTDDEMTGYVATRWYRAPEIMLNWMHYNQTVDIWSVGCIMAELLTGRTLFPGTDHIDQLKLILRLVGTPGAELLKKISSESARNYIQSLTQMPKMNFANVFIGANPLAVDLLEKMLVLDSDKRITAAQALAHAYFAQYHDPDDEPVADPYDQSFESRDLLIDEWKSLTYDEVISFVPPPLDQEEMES

Assay [9] addresses T2, Mitogen-activated protein kinase 14. In words: Inhibition of recombinant human p38alpha expressed in Escherichia coli assessed as residual activity at 10 uM (reference value: 100 +/- 0.1%). In short, it runs like this: as §2
Assay [10] concerns HCT-116. In words: Inhibition of HIF1alpha accumulation in hypoxia-induced human HCT116 cells at 50 uM preincubated for 30 mins in presence of proteasome inhibitor MG-132 followed by compound addition and measured after 12 hrs under hypoxic condition by Western blot analysis. It counts as functional, cell-based. An outline of the steps:
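HCT116 pretreated with MG-132 (10 μM) 30 min, then compound (50 μM) under 1% O₂ for 12 h; nuclear HIF-1α by Western blot, Topo-I loading control.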

pIC50: −log10 of the molar value. Active and inactive are the calls of the source. The calls are words filed in the database; no cut-off is given here.

For the molecule `Cc1cccc(-c2nn(CC(=S)Nc3cccc(C#N)c3)cc2-c2ccnc3ccccc23)n1`, in the assay on HCT-116 [1], the inhibition result is “Dose-dependent effect”. The result in the assay on HCT-116 [2] and with HCT-116 [6] was Active. Besides, the viability at 50 µM in the assay with HCT-116 [3] was determined as 86.8%. In addition, the Activity in assay [4] turned out to be 2%; with HCT-116 [5] it was 3.2%; with HCT-116 [7], 5.4%; in [9], 3%. Moreover, the inhibition result in the assay on HUVEC and with HCT-116 [10] was “Active” throughout. Also, in assay [8], the pIC50 was 6.98.
